Experiments:
HEL [1] = experiment: Induction of cell cycle arrest in human HEL cells assessed as accumulation at G1 phase at 0.33 uM after 72 hrs by propidium iodide-staining based flow cytometry (reference value: 43.12%); assay type: functional
Method in brief: (§1)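 Subconfluent HEL cells were treated for 72 h at 0.33, 1.0, 3.0 or 9.0 μM, with untreated cells as control. Cultures were pulsed with 10 μM BrdU for 30 min at 37 °C before harvest, then PBS-washed, fixed in 70% ethanol and denatured in 2 M HCl. After neutralization, cells were stained with fluorescein anti-BrdU antibody and propidium iodide. DNA content was measured by flow cytometry with 488 nm excitation.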

HEL [2] = experiment: Induction of apoptosis in human HEL cells assessed as late apoptotic cells at 3 uM after 72 hrs by FITC-annexin V/propidium iodide-double staining based flow cytometry (reference value: 1.63%); assay type: functional
HEL [3] = experiment: Induction of apoptosis in human HEL cells assessed as necrotic cells at 9 uM after 72 hrs by FITC-annexin V/propidium iodide-double staining based flow cytometry (reference value: 2.40%); assay type: functional
HEL [4] = experiment: Induction of apoptosis in human HEL cells after 72 hrs by FITC-annexin V/propidium iodide-double staining based flow cytometry; assay type: functional, cell-based
HEL [5] = experiment: Induction of cell cycle arrest in human HEL cells assessed as accumulation at G1 phase at 3 uM after 72 hrs by propidium iodide-staining based flow cytometry (reference value: 43.12%); assay type: functional; method in brief: as §1
HEL [6] = experiment: Induction of cell cycle arrest in human HEL cells assessed as accumulation of cells at G1/S phase after 72 hrs by propidium iodide-staining based flow cytometry; assay type: functional; method in brief: as §1
HEL [7] = experiment: Induction of apoptosis in human HEL cells assessed as viable cells at 9 uM after 72 hrs by FITC-annexin V/propidium iodide-double staining based flow cytometry (reference value: 93.77%); assay type: functional; settings: read-out: Activity
HEL [8] = experiment: Antiproliferative activity against human HEL cells assessed as growth inhibition after 72 hrs by CCK-8 assay; assay type: functional
Method in brief: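 CCK-8 viability readout. Cells were cultured in RPMI 1640 with 10% FBS and 1% penicillin/streptomycin and seeded at 3000 (HEL), 5000 (MV4-11) or 3000 (HL60) cells/well. Increasing compound concentrations were applied for 72 h, then CCK-8 was added for a further 3 h and absorbance read at 450 nm. Inhibition = (1−A_sample/A_control)×100, normalized to DMSO controls. Value is the mean of three independent measurements, obtained by curve fitting.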

[9] = target: T1, Receptor-type tyrosine-protein kinase FLT3 (Homo sapiens, UniProt P36888); experiment: Inhibition of N-terminal GST-tagged human FLT3 cytoplasmic domain (564 to 993 residues) expressed in baculovirus expression system musing FAM-labeled peptide as substrate preincubated for 10 mins followed by substrate addition measured after 1 hr in presence of ATP by mobility shift assay
T1 sequence (P36888 whole entry): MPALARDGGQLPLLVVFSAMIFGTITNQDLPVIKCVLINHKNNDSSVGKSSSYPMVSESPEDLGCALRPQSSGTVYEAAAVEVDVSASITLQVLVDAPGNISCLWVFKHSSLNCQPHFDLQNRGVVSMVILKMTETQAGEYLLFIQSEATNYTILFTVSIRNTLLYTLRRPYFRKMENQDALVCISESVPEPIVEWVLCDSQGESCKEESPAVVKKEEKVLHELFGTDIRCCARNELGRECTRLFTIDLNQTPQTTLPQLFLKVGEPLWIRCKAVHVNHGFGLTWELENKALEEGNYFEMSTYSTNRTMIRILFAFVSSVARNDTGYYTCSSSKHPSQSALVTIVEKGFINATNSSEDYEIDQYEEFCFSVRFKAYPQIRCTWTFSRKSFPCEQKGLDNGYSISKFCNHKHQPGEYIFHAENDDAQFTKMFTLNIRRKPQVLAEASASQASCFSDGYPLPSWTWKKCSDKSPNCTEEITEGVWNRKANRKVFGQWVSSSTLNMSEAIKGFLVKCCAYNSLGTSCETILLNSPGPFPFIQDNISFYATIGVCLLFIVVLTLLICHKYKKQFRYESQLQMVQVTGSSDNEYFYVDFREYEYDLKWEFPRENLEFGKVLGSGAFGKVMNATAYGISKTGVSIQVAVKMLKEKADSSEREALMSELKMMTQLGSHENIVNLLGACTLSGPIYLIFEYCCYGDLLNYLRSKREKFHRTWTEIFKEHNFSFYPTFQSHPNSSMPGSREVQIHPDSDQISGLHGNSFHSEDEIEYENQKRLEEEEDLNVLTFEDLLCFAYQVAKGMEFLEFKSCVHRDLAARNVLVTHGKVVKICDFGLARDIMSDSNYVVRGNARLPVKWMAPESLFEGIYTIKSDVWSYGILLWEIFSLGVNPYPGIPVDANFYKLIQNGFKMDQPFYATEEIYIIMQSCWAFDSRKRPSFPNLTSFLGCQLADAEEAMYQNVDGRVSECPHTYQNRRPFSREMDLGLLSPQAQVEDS
Method in brief: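 Caliper mobility-shift assay with recombinant kinase in 50 mM HEPES pH 7.5, 0.0015% Brij-35. Compound was diluted from DMSO and preincubated with enzyme for 10 min at room temperature. FAM-labeled peptide plus ATP was then added and the reaction run for 1 h at 28 °C. It was stopped with an EDTA (50 mM) buffer. Conversion gave percent inhibition relative to max/min controls, and IC50 came from a four-parameter Hill fit. Duplicate wells were used.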

HEL [10] = experiment: Induction of cell cycle arrest in human HEL cells assessed as accumulation at G1 phase at 1 uM after 72 hrs by propidium iodide-staining based flow cytometry (reference value: 43.12%); assay type: functional; method in brief: as §1
HEL [11] = experiment: Induction of apoptosis in human HEL cells assessed as necrotic cells at 0.33 uM after 72 hrs by FITC-annexin V/propidium iodide-double staining based flow cytometry (reference value: 2.40%); assay type: functional
HEL [12] = experiment: Induction of apoptosis in human HEL cells assessed as early apoptotic cells at 9 uM after 72 hrs by FITC-annexin V/propidium iodide-double staining based flow cytometry (reference value: 2.23%); assay type: functional
HEL [13] = experiment: Induction of apoptosis in human HEL cells assessed as necrotic cells at 1 uM after 72 hrs by FITC-annexin V/propidium iodide-double staining based flow cytometry (reference value: 2.40%); assay type: functional
HEL [14] = experiment: Induction of cell cycle arrest in human HEL cells assessed as accumulation at G2 phase at 9 uM after 72 hrs by propidium iodide-staining based flow cytometry (reference value: 15.10%); assay type: functional; method in brief: as §1
HEL [15] = experiment: Induction of cell cycle arrest in human HEL cells assessed as accumulation at S phase at 9 uM after 72 hrs by propidium iodide-staining based flow cytometry (reference value: 41.47%); assay type: functional; method in brief: as §1
[16] = target: Receptor-type tyrosine-protein kinase FLT3 (Homo sapiens) (UniProt P36888); settings: at 100 nM
HEL [17] = experiment: Induction of cell cycle arrest in human HEL cells assessed as accumulation at G2 phase at 1 uM after 72 hrs by propidium iodide-staining based flow cytometry (reference value: 15.10%); assay type: functional; method in brief: as §1
HEL [18] = experiment: Induction of apoptosis in human HEL cells assessed as early apoptotic cells at 3 uM after 72 hrs by FITC-annexin V/propidium iodide-double staining based flow cytometry (reference value: 2.23%); assay type: functional

CC(=O)c1ccc(NC(=O)N2CCN(c3ccnc(Nc4ccc(N5CCOCC5)cc4)n3)CC2)cc1
Activity (HEL [1]): 54.07% | Activity (HEL [2]): 33.6% | Activity (HEL [3]): 9.77% | Activity (HEL [4]): Dose-dependent effect | Activity (HEL [5]): 71.85% | Activity (HEL [6]): Dose-dependent effect | viability at 9 µM (HEL [7]): 24.3% | GI50 (HEL [8]): 4300 nM | IC50 [9]: 30 nM | Activity (HEL [10]): 61.44% | Activity (HEL [11]): 3.3% | Activity (HEL [12]): 35.53% | Activity (HEL [13]): 12.73% | Activity (HEL [14]): 2.07% | Activity (HEL [15]): 19.26% | inhibition [16]: 80.7% | Activity (HEL [17]): 6.97% | Activity (HEL [18]): 31.87%

From ChEMBL document CHEMBL4359878, “Discovery of 4-piperazinyl-2-aminopyrimidine derivatives as dual inhibitors of JAK2 and FLT3” (Eur J Med Chem, 2019)
